XBP1 UPR activ – adaptive UPR (XBP1) activation; CHO-XBP1 luciferase reporter, IRE1-XBP1 UPR activation, luminescence; percent of tunicamycin response, DMSO as zero; activation, % at 20 µM; 330,000 tested, 0.33% active;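 active = versus positive control, 20 µM dose yields 30% or more activation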
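Material: CHO cell line with stable XBP1 luciferase reporter; schedule: 16-18 h cell attachment at 37 °C, then 6 h compound exposure; signal: glow luminescence from Steady-Glo reagent; medium: serum-containing F12 medium, 10% FBS; benchmarks: tunicamycin 10 µg/mL and vehicle-only wells; read-out: percent activation relative to tunicamycin reference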
TLR4-MyD88 BLA – inhibitors of human TLR4-MyD88 binding; O00206+Q99836; HeLa CL3-4 TLR4/MyD88 BLA complementation, FRET ratio; inhibition, % at 8.4 µM; 200,000 tested, 0.18% active; AID 861; in the data active = inhibition above about 25%
CHOP UPR activ – apoptotic UPR (CHOP) activation; CHO-CHOP luciferase reporter, luminescence; percent of tunicamycin response over DMSO baseline; activation, % at 10 µM; 330,000 tested, 0.34% active;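 active = at 10 µM dose, activation of 40% or more, normalized to positive control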
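Assay system: CHO cells with stable CHOP pathway luciferase reporter; Buffer or medium: F12 plus 10% serum; Times: 16-18 h cell attachment, then 6 h compound exposure, 37 °C; Signal: luciferase luminescence; Read-out basis: percent activation relative to tunicamycin control; Control set: tunicamycin high control, DMSO low control.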
TLR9-MyD88 inh – inhibitors of human TLR9-MyD88 binding | 340,000 tested, 0.21% active | AID 504734 | CHO BLA complementation TLR9-MyD88, CCF4 FRET ratio | Q9NR96+Q99836 | inhibition, % at 4.98 µM;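 active = inhibition above the mean over all tested compounds plus 3 SD, cut at about 21% in these data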
Target sequence (Q99836 whole entry, looked up): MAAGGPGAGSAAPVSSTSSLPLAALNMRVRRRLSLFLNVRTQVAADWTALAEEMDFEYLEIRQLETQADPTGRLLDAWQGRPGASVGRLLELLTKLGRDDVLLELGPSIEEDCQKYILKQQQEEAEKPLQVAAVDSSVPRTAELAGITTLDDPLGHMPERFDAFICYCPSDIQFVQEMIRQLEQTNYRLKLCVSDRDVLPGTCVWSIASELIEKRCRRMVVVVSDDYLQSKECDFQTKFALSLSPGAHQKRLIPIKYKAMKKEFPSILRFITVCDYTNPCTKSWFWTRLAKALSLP
Target sequence (Q9NR96 whole entry, looked up): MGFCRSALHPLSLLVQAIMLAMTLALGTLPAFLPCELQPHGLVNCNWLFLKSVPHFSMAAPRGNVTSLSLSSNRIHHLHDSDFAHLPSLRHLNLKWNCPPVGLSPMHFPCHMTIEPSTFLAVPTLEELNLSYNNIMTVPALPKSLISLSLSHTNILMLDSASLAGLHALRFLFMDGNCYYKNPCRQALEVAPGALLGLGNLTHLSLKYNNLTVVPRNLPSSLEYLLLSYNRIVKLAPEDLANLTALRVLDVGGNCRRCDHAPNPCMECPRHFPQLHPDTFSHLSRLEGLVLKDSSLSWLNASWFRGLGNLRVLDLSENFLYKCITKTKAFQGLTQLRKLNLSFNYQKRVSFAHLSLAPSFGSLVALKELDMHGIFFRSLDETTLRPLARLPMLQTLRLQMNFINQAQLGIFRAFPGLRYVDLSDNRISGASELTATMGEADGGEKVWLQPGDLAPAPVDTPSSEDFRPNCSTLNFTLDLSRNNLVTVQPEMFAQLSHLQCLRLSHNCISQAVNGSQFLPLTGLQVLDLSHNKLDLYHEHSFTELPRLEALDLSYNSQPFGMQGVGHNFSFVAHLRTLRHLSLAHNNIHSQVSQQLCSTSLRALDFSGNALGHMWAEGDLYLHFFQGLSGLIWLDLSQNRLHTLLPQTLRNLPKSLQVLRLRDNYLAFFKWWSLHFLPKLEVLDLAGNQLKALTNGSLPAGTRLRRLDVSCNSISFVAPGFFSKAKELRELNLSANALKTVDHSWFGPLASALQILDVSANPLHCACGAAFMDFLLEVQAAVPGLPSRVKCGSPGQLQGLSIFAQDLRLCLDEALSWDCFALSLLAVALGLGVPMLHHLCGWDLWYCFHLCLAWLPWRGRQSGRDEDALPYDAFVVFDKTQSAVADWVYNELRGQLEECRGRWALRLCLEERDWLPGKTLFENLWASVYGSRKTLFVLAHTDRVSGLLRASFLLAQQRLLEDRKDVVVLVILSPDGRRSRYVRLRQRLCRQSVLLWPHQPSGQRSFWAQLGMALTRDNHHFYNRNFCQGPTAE
CHOP inhibitor – inhibitors of CHOP induction in ER stress response; 220,000 tested, 3.8% active; inhibition, % at 10 µM; AID 2732; CHO-K1 CHOP-promoter luciferase, tunicamycin-induced, 15-18 h;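 active = compounds that reduced the stress-induced luciferase reporter signal by more than about 70% of percent inhibition, limit read from the data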
NOD2-RIPK2 inh – NOD2-RIPK2 protein interaction inhibition. O43353. CHO BLA complementation NOD2-RIPK2, CCF4 ratio. inhibition, % at 4.98 µM. 360,000 tested, 0.38% active; in the data active = inhibition above about 21%
CHOP confirm – confirmation of CHOP induction inhibitors | shares compounds with CHOP inhibitor | CHO-CHOP promoter luciferase reporter, tunicamycin-induced, luminescence | inhibition, % at 10 µM | 2,100 tested, 45% active;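 active = mean of three repeat readings of reporter signal inhibition above a set limit, cut at about 70% in these data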
Large screens that a line does not name were inactive (follow-up assays come after a bar, where shown). The sample as a whole holds a higher share of hits than the screen did.

CCOC(=O)c1c(C)[nH]c(C(=O)COC(=O)c2[nH]c(C)c(C(C)=O)c2C)c1C	CHOP inhibitor 97 | CHOP confirm 83
C#CCSc1nncn1C(=O)/C=C/c1ccccc1	CHOP inhibitor 105 (no result: TLR9-MyD88 inh, NOD2-RIPK2 inh) | CHOP confirm inactive
CNC(=O)c1c(NC(=O)c2cc(-c3cc(C)c(C)cc3O)n[nH]2)sc2c1CCCC2	XBP1 UPR activ 50, CHOP inhibitor 103 (no result: TLR4-MyD88 BLA, TLR9-MyD88 inh, NOD2-RIPK2 inh) | CHOP confirm inactive
CCOc1ccc(S(=O)(=O)Nc2ccc(F)cc2)c(C)c1C	CHOP inhibitor 106 | CHOP confirm inactive
O=C(Nc1nc2ccccc2s1)C1CC(=O)N(c2ccc(Br)cc2)C1 (configuration not stated)	CHOP inhibitor 96 | CHOP confirm inactive
C#CCOc1ccc(Cl)cc1/C=N/O	none
O=C1c2ccccc2-c2onc3ccc(Oc4ccccc4)c1c23	CHOP inhibitor 106 | CHOP confirm 84
COC(=O)c1ccc2c(c1)C(C)(C)C(/C=C/c1ccccc1O)=[N+]2C	CHOP inhibitor 108 | CHOP confirm 120
C[C@H](CO)N1C[C@H](C)[C@H](CN(C)C(=O)Nc2ccc(N3CCN(C)CC3)cc2)OCc2cnnn2CCCC1=O	none (no result: XBP1 UPR activ, TLR4-MyD88 BLA, CHOP UPR activ, CHOP inhibitor)
CCOc1ccc(-c2nc(CSCC(=O)N3CCN(C(=O)c4ccco4)CC3)c(C)o2)cc1	none
O=C1C=CC(=O)N1c1cccc2cccnc12	none (no result: XBP1 UPR activ, TLR4-MyD88 BLA, CHOP UPR activ, CHOP inhibitor)
CCCCS/C(N)=N/N=C/c1cc(C)ccc1O	CHOP inhibitor 102 | CHOP confirm inactive
Cc1ccc(NC(=O)O/N=C/c2c(C)nn(C(C)(C)C)c2C)cc1Cl	CHOP inhibitor 99 (no result: TLR4-MyD88 BLA) | CHOP confirm 120
O=C(COCC(=O)Nc1cccc(C(F)(F)F)c1)Nc1cccc(C(F)(F)F)c1	CHOP inhibitor 103 | CHOP confirm 116
CC(C)(C)c1ccc(OCCn2nc(C(=O)O)c3ccccc3c2=O)cc1	none (no result: TLR4-MyD88 BLA, CHOP inhibitor)
Clc1ccc(-n2ncc3c(NCc4ccc5c(c4)OCO5)ncnc32)cc1	CHOP inhibitor 104 | CHOP confirm inactive
COc1cc2c(cc1/C=C1/NC(=O)N(CC(=O)Nc3ccccc3)C1=O)OCO2	CHOP inhibitor 102 | CHOP confirm inactive
O=[N+]([O-])c1cc(-n2cnnn2)ccc1N1CCC(Cc2ccccc2)CC1	CHOP inhibitor 104 | CHOP confirm inactive
O=c1c2cc(Br)ccc2nc(-c2cccc(C(F)(F)F)c2)n1O	CHOP inhibitor 99 | CHOP confirm inactive
CCCCNC(=S)N1CCC(Cc2ccccc2)CC1	none (no result: TLR4-MyD88 BLA, CHOP inhibitor)
Nc1nnnn1/N=C/c1cccc(OCc2ccccc2Cl)c1	CHOP inhibitor 104 | CHOP confirm inactive
COc1ccc(/C=C2\SC(=S)N(CCCC(=O)Nc3ccc(O)cc3)C2=O)cc1	CHOP inhibitor 99 (no result: TLR4-MyD88 BLA) | CHOP confirm 112
CCCc1nc(NCc2ccco2)c(C#N)c2c1COC(C)(C)C2	CHOP inhibitor 104 | CHOP confirm inactive
Cc1cc(C(C)(C)C)oc1C(=O)N1CCN(C(=O)c2oc(C(C)(C)C)cc2C)CC1	CHOP inhibitor 105 (no result: XBP1 UPR activ, CHOP UPR activ) | CHOP confirm 115
O=C1NC[C@@H](CCCCN2C[C@H](Cc3ccccc3)N(CCc3ccccc3)C(=O)C2=O)N(CCc2ccccc2)C1=O	none (no result: XBP1 UPR activ, TLR4-MyD88 BLA, CHOP UPR activ, TLR9-MyD88 inh, CHOP inhibitor)
CCSC1=NC2(CCCCC2)Nc2sc3c(c21)CCCC3	CHOP inhibitor 105 | CHOP confirm inactive
CC(OC(=O)CCc1nc2ccccc2c(=O)[nH]1)C(=O)NC1CCCC1 (configuration not stated)	none
CC(C)OC(=O)CSc1nnc(-c2ccc(Cl)cc2Cl)o1	none
Cc1ccc(NC(=O)c2ccc(C)cc2)cc1	none (no result: TLR4-MyD88 BLA, CHOP inhibitor)
Cc1ccc(N2CC(=O)Nc3c(oc4nc(-c5ccccc5)cc(C)c34)C2=O)cc1	CHOP inhibitor 97 (no result: TLR4-MyD88 BLA) | CHOP confirm inactive
Cc1cc(C(=O)OCC(=O)Nc2cccc(S(=O)(=O)N(C)C)c2)c(C)o1	none (no result: TLR4-MyD88 BLA)
CC(=O)Nc1ccc(NC2=Nc3ccccc3N3C2=Nc2c(c(C)nn2-c2ccccc2)C3c2ccccc2)cc1 (configuration not stated)	CHOP inhibitor 106 | CHOP confirm 119
Cc1ccccc1S(=O)(=O)NC(=O)C1(C)CCN1C(=O)C/C=C/c1ccccc1 (configuration not stated)	none (no result: XBP1 UPR activ, TLR4-MyD88 BLA, CHOP UPR activ, TLR9-MyD88 inh, CHOP inhibitor)
O=S(=O)(c1ccc(Cl)cc1)c1cnc(-c2cccnc2)nc1-c1ccccc1	CHOP inhibitor 99 | CHOP confirm inactive
CCCCn1c(O)c(/C=C/C=C/C=Nc2ccccc2)sc1=S	none
Cc1nn(CCC#N)c2nc(-c3ccccc3)cc(C(F)(F)F)c12	CHOP inhibitor 106 | CHOP confirm 83
COc1cccc(-c2nc(Cl)nc3cc(Cl)ccc23)c1	none (no result: XBP1 UPR activ, TLR4-MyD88 BLA, CHOP UPR activ, TLR9-MyD88 inh, CHOP inhibitor)
CC(=O)Nc1nc2c(ccc3ccccc32)s1	none (no result: TLR4-MyD88 BLA, CHOP inhibitor)
N#C/C(=C\c1ccc([N+](=O)[O-])o1)c1nc2ccccc2[nH]1	CHOP inhibitor 106 (no result: TLR9-MyD88 inh, NOD2-RIPK2 inh) | CHOP confirm 127
O=C(NCc1ccccn1)NC12CC3CC(CC(C3)C1)C2	none
COCCN=C1NN=C(c2cc(C)n(CC3CCCO3)c2C)CS1 (configuration not stated)	none
O=C1c2[nH]nc(-c3ccccc3O)c2C(c2cccc(Cl)c2)N1Cc1ccco1 (configuration not stated)	CHOP inhibitor 113 | CHOP confirm 113
COC(=O)c1cc([N+](=O)[O-])c(-n2cncn2)c([N+](=O)[O-])c1	CHOP inhibitor 110 (no result: XBP1 UPR activ, CHOP UPR activ) | CHOP confirm inactive
COc1ccc(C)cc1-n1c(SCC(=O)N2CCOCC2)nc2ccccc2c1=O	none (no result: XBP1 UPR activ, TLR4-MyD88 BLA, CHOP UPR activ, CHOP inhibitor)
Cc1cccc2cc3c(N)c(C#N)sc3nc12	CHOP inhibitor 99 | CHOP confirm 70
O=c1[nH]c(CN2CCCCC2)ccc1O	none (no result: XBP1 UPR activ, TLR4-MyD88 BLA, CHOP UPR activ, CHOP inhibitor)
COC(=O)CCn1nnc(-c2cccs2)n1	none
CCC(=O)Nc1ccc2c(c1)OC[C@@H](C)N(C(=O)c1ccccn1)C[C@@H](C)[C@@H](OC)CN(C)C2=O	none (no result: XBP1 UPR activ, TLR4-MyD88 BLA, CHOP UPR activ, TLR9-MyD88 inh, CHOP inhibitor)
COc1cc(-c2nc3ccccc3nc2-c2ccc(O)c(OC)c2)ccc1O	none (no result: TLR4-MyD88 BLA, CHOP inhibitor)
COc1ccc([C@H]2C[C@@H](O)[C@H](n3cc(C4CC4)nn3)CN2Cc2cccs2)cc1	none (no result: XBP1 UPR activ, TLR4-MyD88 BLA, CHOP UPR activ, CHOP inhibitor)
Cc1ccc(CNCC(O)(c2ccccc2)c2ccc(Cl)cc2)cc1 (configuration not stated)	CHOP inhibitor 99 (no result: XBP1 UPR activ, CHOP UPR activ) | CHOP confirm 135
C[C@H](O)[C@@H]1CN2CCc3c([nH]c4ccc(-c5ccc6c(c5)OCO6)cc34)[C@@H]2C[C@@H]1N(C)C(=O)Nc1cc(Cl)cc(Cl)c1	none (no result: XBP1 UPR activ, TLR4-MyD88 BLA, CHOP UPR activ, CHOP inhibitor)
COCCNc1nc(NCCN2CCNC2=O)c2sccc2n1	none (no result: XBP1 UPR activ, TLR4-MyD88 BLA, CHOP UPR activ, TLR9-MyD88 inh, CHOP inhibitor)
